From ChEMBL document CHEMBL1124947, “Cationic antiprotozoal drugs. Trypanocidal activity of 2-(4'-formylphenyl)imidazo[1,2-a]pyridinium guanylhydrazones and related derivatives of quaternary heteroaromatic compounds” (J Med Chem, 1990)

How the values were obtained:
Mus musculus [1] = test: Trypanocidal Activity at I.C.E. value 0.68 when administered subcutaneously.; assay type: functional
In short: (§1)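 Mice, in groups of five per dose, were given a standard inoculum of blood-stage T. rhodesiense that is lethal to all untreated controls, then dosed subcutaneously. Usually 11 dose levels were used (2^n × 0.42 mg/kg).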

Mus musculus [2] = test: Trypanocidal Activity at I.C.E. value 0.53 when administered perorally.; assay type: functional
Mus musculus [3] = test: Trypanocidal Activity at I.C.E. value 0.58 when administered subcutaneously.; assay type: functional; in short: as §1
Mus musculus [4] = test: Trypanocidal Activity at I.C.E. value 0.51 when administered perorally.; assay type: functional
Mus musculus [5] = test: Trypanocidal Activity at I.C.E. value 0.79 when administered subcutaneously.; assay type: functional; in short: as §1
Mus musculus [6] = test: Trypanocidal Activity at I.C.E. value >0.5 when administered perorally.; assay type: functional
Mus musculus [7] = test: Fraction of mice that were cured after oral administration at a dose of 13 mg/kg and I.C.E. value of 0.84; assay type: functional
Mus musculus [8] = test: Fraction of mice that were cured after subcutaneous administration at a dose of 212 mg/kg and I.C.E. value of 0.54; assay type: functional
Mus musculus [9] = test: Fraction of mice that were cured after subcutaneous administration at a dose of 13 mg/kg and I.C.E. value of 0.54; assay type: functional
Mus musculus [10] = test: Fraction of mice that were cured after oral administration at a dose of 6.6 mg/kg and I.C.E. value of 0.84; assay type: functional
Mus musculus [11] = test: Fraction of mice that were cured after oral administration at a dose of 106 mg/kg and I.C.E. value of 0.49
Mus musculus [12] = test: Fraction of mice that were cured after subcutaneous administration at a dose of 106 mg/kg and I.C.E. value of 0.54; assay type: functional
Mus musculus [13] = test: Fraction of mice that were cured after oral administration at a dose of 0.83 mg/kg and I.C.E. value of 0.84; assay type: functional
Mus musculus [14] = test: Fraction of mice that were cured after subcutaneous administration at a dose of 0.83 mg/kg and I.C.E. value of 0.54; assay type: functional
Mus musculus [15] = test: Curative activity of the Compound after oral administration at a dose of 53 mg/kg ( T-Toxic) and I.C.E. value of 0.49 for 30 days; 5/5; assay type: functional
Mus musculus [16] = test: Curative activity of the Compound after Subcutaneous administration at a dose of 1.67 mg/kg and I.C.E. value of 0.54 for 30 days; 10/10; assay type: functional
Mus musculus [17] = test: Fraction of mice that were cured after subcutaneous administration at a dose of 53 mg/kg and I.C.E. value of 0.54; assay type: functional
Mus musculus [18] = test: Fraction of mice that were cured after oral administration at a dose of 424 mg/kg and I.C.E. value of 0.84; assay type: functional
Mus musculus [19] = test: Curative activity of the Compound after Subcutaneous administration at a dose of 6.6 mg/kg and I.C.E. value of 0.54 for 30 days; 5/5; assay type: functional
Mus musculus [20] = test: Curative activity of the Compound after Subcutaneous administration at a dose of 0.42 mg/kg and I.C.E. value of 0.54 for 30 days; 2/5; assay type: functional
Mus musculus [21] = test: Fraction of mice that were cured after oral administration at a dose of 0.42 mg/kg and I.C.E. value of 0.84; assay type: functional
Mus musculus [22] = test: Curative activity of the Compound after oral administration at a dose of 13 mg/kg and I.C.E. value of 0.49 for 30 days; 2/5; assay type: functional
Mus musculus [23] = test: Fraction of mice that were cured after subcutaneous administration at a dose of 0.42 mg/kg and I.C.E. value of 0.54; assay type: functional
Mus musculus [24] = test: Fraction of mice that were cured after oral administration at a dose of 3.3 mg/kg and I.C.E. value of 0.84; assay type: functional
Mus musculus [25] = test: Trypanocidal Activity at I.C.E. value 0.54 when administered subcutaneously.; assay type: functional
In short: (§2)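 Blood-stage T. rhodesiense infection came from a standard inoculum lethal to all untreated mice. Drug was given by subcutaneous injection to groups of five mice. Survival beyond 30 days counted as cure. […] Sub-curative doses scored 0, and data were normalized at each dose.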

Mus musculus [26] = test: Trypanocidal Activity at I.C.E. value 0.48 when administered perorally.; assay type: functional
Mus musculus [27] = test: Fraction of mice that were cured after oral administration at a dose of 53 mg/kg and I.C.E. value of 0.84; assay type: functional
Mus musculus [28] = test: Fraction of mice that were cured after subcutaneous administration at a dose of 424 mg/kg and I.C.E. value of 0.54; assay type: functional
Mus musculus [29] = test: Fraction of mice that were cured after subcutaneous administration at a dose of 1.67 mg/kg and I.C.E. value of 0.54; assay type: functional
Mus musculus [30] = test: Curative activity of the Compound after Subcutaneous administration at a dose of 26 mg/kg ( T-Toxic) and I.C.E. value of 0.54 for 30 days; 11/15; assay type: functional
Mus musculus [31] = test: Fraction of mice that were cured after oral administration at a dose of 26 mg/kg and I.C.E. value of 0.84; assay type: functional
Mus musculus [32] = test: Curative activity of the Compound after Subcutaneous administration at a dose of 3.3 mg/kg and I.C.E. value of 0.54 for 30 days; 24/25; assay type: functional
Mus musculus [33] = test: Curative activity of the Compound after oral administration at a dose of 106 mg/kg ( T-Toxic)and I.C.E. value of 0.49 for 30 days; 5/5; assay type: functional
Mus musculus [34] = test: Fraction of mice that were cured after subcutaneous administration at a dose of 6.6 mg/kg and I.C.E. value of 0.54; assay type: functional
Mus musculus [35] = test: Fraction of mice that were cured after subcutaneous administration at a dose of 3.3 mg/kg and I.C.E. value of 0.54; assay type: functional
Mus musculus [36] = test: Curative activity of the Compound after oral administration at a dose of 424 mg/kg ( T-Toxic)and I.C.E. value of 0.49 for 30 days; 10/10; assay type: functional
Mus musculus [37] = test: Curative activity of the Compound after Subcutaneous administration at a dose of 13 mg/kg and I.C.E. value of 0.54 for 30 days; 10/10; assay type: functional
Mus musculus [38] = test: Curative activity of the Compound after oral administration at a dose of 26 mg/kg and I.C.E. value of 0.49 for 30 days; 10/10; assay type: functional
Mus musculus [39] = test: Curative activity of the Compound after oral administration at a dose of 212 mg/kg ( T-Toxic)and I.C.E. value of 0.49 for 30 days; 5/5; assay type: functional
Mus musculus [40] = test: Fraction of mice that were cured after oral administration at a dose of 212 mg/kg and I.C.E. value of 0.84; assay type: functional
Mus musculus [41] = test: Fraction of mice that were cured after oral administration at a dose of 1.67 mg/kg and I.C.E. value of 0.84; assay type: functional
Mus musculus [42] = test: Curative activity of the Compound after Subcutaneous administration at a dose of 0.83 mg/kg and I.C.E. value of 0.54 for 30 days; 27/30; assay type: functional
Mus musculus [43] = test: Fraction of mice that were cured after subcutaneous administration at a dose of 26 mg/kg and I.C.E. value of 0.54; assay type: functional
Mus musculus [44] = test: Trypanocidal Activity at I.C.E. value 0.48 when administered subcutaneously.; assay type: functional; in short: as §2
Mus musculus [45] = test: Trypanocidal Activity at I.C.E. value 0.65 when administered perorally.; assay type: functional
Mus musculus [46] = test: Trypanocidal Activity at I.C.E. value 0.67 when administered subcutaneously.; assay type: functional; in short: as §1
Mus musculus [47] = test: Trypanocidal Activity at I.C.E. value 0.7 when administered subcutaneously.; assay type: functional; in short: as §1
Mus musculus [48] = test: Trypanocidal Activity at I.C.E. value 0.53 when administered subcutaneously.; assay type: functional; in short: as §2
Mus musculus [49] = test: Trypanocidal Activity at I.C.E. value 0.16 when administered perorally.; assay type: functional
Mus musculus [50] = test: Trypanocidal Activity at I.C.E. value 0.31 when administered subcutaneously.; assay type: functional; in short: as §2
Mus musculus [51] = test: Trypanocidal Activity at I.C.E. value 0.77 when administered subcutaneously.; assay type: functional; in short: as §1
Mus musculus [52] = test: Trypanocidal Activity at I.C.E. value 0.28 when administered subcutaneously.; assay type: functional; in short: as §2
[53] = tested on: Trypanosoma brucei rhodesiense; test: In Vitro Trypanosomal activity in rats was measured uptake of radiolabeled Leucine; assay type: functional; conditions: read-out: ID50 (the source's name)
In short: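 Trypanosomes harvested from infected rats, cultured 3 h with several concentrations of drug, usually 0.1–100 µg/mL. Radiolabeled L-leucine uptake measured. ID50 is the concentration in µg/mL giving 50% inhibition of incorporation.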

Mus musculus [54] = test: Trypanocidal Activity at I.C.E. value 0.65 when administered subcutaneously.; assay type: functional; in short: as §1
[55] = tested on: Trypanosoma brucei rhodesiense; test: In Vitro Trypanosomal activity in rats was measured uptake of radiolabeled Thymidine; assay type: functional; conditions: read-out: ID50 (the source's name)
In short: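 Parasites harvested from infected rats and incubated 3 h across a drug concentration series, usually 0.1–100 µg/mL. Incorporation of radiolabeled thymidine measured. ID50 is the concentration (µg/mL) producing 50% inhibition.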

`Br.Cn1c(COc2ccc(/C=N/NC3=NCCN3)cc2)[n+](C)c2ccccc21.[Br-]` showed a CD50 (Mus musculus [1]) of 0.2 mg/kg and a CD50 (Mus musculus [2]) of 13 mg/kg.

With `Br.C[n+]1c(-c2ccc(/C=C/C=N/NC3=NCCCN3)cc2)cn2ccccc21.[Br-]` the CD50 (Mus musculus [3]) was 0.06 mg/kg and the CD50 (Mus musculus [4]) was 13 mg/kg.

With `Br.C[n+]1c(/C=C/c2ccc(/C=N/NC3=NCCN3)cc2)cn2ccccc21.[Br-]` the CD50 (Mus musculus [5]) was 0.2 mg/kg and the CD50 (Mus musculus [6]) was 13 mg/kg.

Compound `C[n+]1c(-c2ccc(/C=N/NC(=N)N)cc2)cn2ccccc21.Cc1ccc(S(=O)(=O)O)cc1.Cc1ccc(S(=O)(=O)[O-])cc1` has a Fraction cured (Mus musculus [7]) of 0.4, a Fraction cured (Mus musculus [8]) of 0 and a Fraction cured (Mus musculus [9]) of 1. It also gave a Fraction cured (Mus musculus [10]) of 0, a Fraction cured (Mus musculus [11]) of 1 and a Fraction cured (Mus musculus [12]) of 0. It also gave a Fraction cured (Mus musculus [13]) of 0, a Fraction cured (Mus musculus [14]) of 0.9 and a Survivors (Mus musculus [15]) of 5. It also gave a Survivors (Mus musculus [16]) of 10, a Fraction cured (Mus musculus [17]) of 0 and a Fraction cured (Mus musculus [18]) of 1. It also gave a Survivors (Mus musculus [19]) of 5, a Survivors (Mus musculus [20]) of 2 and a Fraction cured (Mus musculus [21]) of 0. The Survivors (Mus musculus [22]) was 2, the Fraction cured (Mus musculus [23]) was 0.4 and the Fraction cured (Mus musculus [24]) was 0. For the same compound, the CD50 (Mus musculus [25]) was 0.8 mg/kg, the CD50 (Mus musculus [26]) was 26 mg/kg and the Fraction cured (Mus musculus [27]) was 1. The Fraction cured (Mus musculus [28]) was 0, the Fraction cured (Mus musculus [29]) was 1 and the Survivors (Mus musculus [30]) was 11. It also gave a Fraction cured (Mus musculus [31]) of 1, a Survivors (Mus musculus [32]) of 24 and a Survivors (Mus musculus [33]) of 5. The Fraction cured (Mus musculus [34]) was 1, the Fraction cured (Mus musculus [35]) was 0.96 and the Survivors (Mus musculus [36]) was 10. For the same compound, the Survivors (Mus musculus [37]) was 10, the Survivors (Mus musculus [38]) was 10 and the Survivors (Mus musculus [39]) was 5. It also gave a Fraction cured (Mus musculus [40]) of 1, a Fraction cured (Mus musculus [41]) of 0 and a Survivors (Mus musculus [42]) of 27. The Fraction cured (Mus musculus [43]) was 0.73.

For `CN(C)C(=N)N/N=C/c1ccc(-c2cn3ccccc3[n+]2C)cc1.I.[I-]`, the CD50 (Mus musculus [44]) was 0.2 mg/kg and the CD50 (Mus musculus [45]) was 6.6 mg/kg.

For `Br.Cc1cccc2n1cc(COc1ccc(/C=N/NC3=NCCCN3)cc1)[n+]2C.[Br-]`, the CD50 (Mus musculus [46]) was 0.4 mg/kg and the CD50 (Mus musculus [47]) was 0.8 mg/kg.

Compound `Br.Cc1ccn2cc(-c3ccc(/C=N/NC(=N)N4CCOCC4)cc3)[n+](C)c2c1.[Br-]` has a CD50 (Mus musculus [48]) of 0.4 mg/kg.

For `Br.C[n+]1ccccc1COc1ccc(/C=N/NC2=NCCCN2)cc1.[Br-]`, the CD50 (Mus musculus [49]) was 212 mg/kg and the CD50 (Mus musculus [50]) was 6.6 mg/kg.

`Br.Cc1ccc2n(c1)cc(/C=C/c1ccc(/C=N/NC(=N)N3CCCC3)cc1)[n+]2C.[Br-]` showed a CD50 (Mus musculus [51]) of 0.4 mg/kg.

`Cc1ccc2n(c1)cc(-c1ccc(/C=N/Nc3nccs3)cc1)[n+]2C.[Br-]` gave a CD50 (Mus musculus [52]) of 106 mg/kg.

With `C[n+]1c(-c2ccc(/C=N/Nc3nc[nH]n3)cc2)cn2ccccc21.[Br-]` the IC50 [53] was greater than 10 µg/mL, the CD50 (Mus musculus [54]) was 0.8 mg/kg and the IC50 [55] was 0.5 µg/mL.
